Our source for the IE50 values is ChEMBL document CHEMBL1139765, “Synthesis, resolution, and antiplatelet activity of 3-substituted 1(3H)-isobenzofuranone” (2007).

Experiment [1] relates to Plasma. As to the kind of experiment: Antiplatelet activity in human platelet rich plasma assessed as inhibition of ADP-induced platelet aggregation. The experiment is classed as functional. Summed up: (§1)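 PRP was prepared from whole blood of healthy volunteers. Compounds were added to PRP at 10, 20, 50 and 100, with aspirin at 5 as reference and PEG-400 as vehicle control. Aggregation was induced with ADP or arachidonic acid, and IE50 was derived from the concentration series.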

In experiment [2] the test system is Plasma. As to the kind of experiment: Antiplatelet activity in human platelet rich plasma assessed as inhibition of arachidonic acid-induced platelet aggregation. The experiment is classed as functional. In outline: as §1

For `CCC[C@@H]1OC(=O)c2ccccc21`, the IE50 stood at 142 µM in experiment [1] and 16.9 µM in experiment [2]. For `CCCC/C=C1\OC(=O)c2ccccc21`, in that order: 201 µM and 17.6 µM.

`CC(=O)Oc1ccccc1C(=O)O` [ASPIRIN]: the IE50 in experiment [1] amounted to 118 µM; in experiment [2] it was 12.3 µM. For `CCCCCC[C@@H]1OC(=O)c2ccccc21`, in that order: 217 µM and 18.5 µM. For `CCCCCCC[C@@H]1OC(=O)c2ccccc21`, in that order: 176 µM and 18.7 µM. For `CC(C)CC[C@H]1OC(=O)c2ccccc21`, in that order: 116 µM and 14.3 µM.

For the compound `CCC1OC(=O)c2ccccc21` (configuration not stated), the IE50 in experiment [1] was found to be 164 µM; in experiment [2], 15.2 µM. For `CC(C)CC[C@@H]1OC(=O)c2ccccc21`, in that order: 207 µM and 17.2 µM.

For the compound `CCCCC1OC(=O)c2ccccc21` (stereo not drawn) [RAC-3-N-BUTYLPHTHALIDE], the values for the IE50 in experiment [1] and in experiment [2] were 170 µM and 14.5 µM, respectively. For `CCCCCC/C=C1\OC(=O)c2ccccc21` the same measures were 289 µM and 18 µM. For `CCCCCC[C@H]1OC(=O)c2ccccc21` the same measures were 139 µM and 14.4 µM. For `CC[C@@H]1OC(=O)c2ccccc21` the same measures were 209 µM and 16.9 µM. With `CCC[C@H]1OC(=O)c2ccccc21`, the IE50 turned out to be 112 µM in experiment [1] and 13.8 µM in experiment [2]. Consider `CC(C)C/C=C1\OC(=O)c2ccccc21`, for which the figures for the IE50 in experiment [1] and in experiment [2] were 204 µM and 17.9 µM, respectively.

Consider `C/C=C1\OC(=O)c2ccccc21`, for which, in experiment [2], the IE50 was 16 µM. On to `CCCC1OC(=O)c2ccccc21` (configuration not stated), for which the figures for the IE50 in experiment [1] and in experiment [2] were 133 µM and 14.9 µM, respectively.

Turning to `CCCCC/C=C1\OC(=O)c2ccccc21`, the IE50 in experiment [1] amounted to 243 µM; in experiment [2], 17.1 µM. For `CCCCC[C@H]1OC(=O)c2ccccc21`, the IE50 in experiment [1] worked out at 178 µM; in experiment [2], 15.1 µM. For `CCCCCC1OC(=O)c2ccccc21` (configuration not stated), in that order: 180 µM and 16.4 µM. For `CCCCC[C@@H]1OC(=O)c2ccccc21`, in that order: 203 µM and 17.9 µM. Consider `CCCCCCC1OC(=O)c2ccccc21` (configuration not stated), for which the IE50 amounted to 220 µM in experiment [1] and 15.8 µM in experiment [2]. For `CCCCCCCC1OC(=O)c2ccccc21` (configuration not stated), in that order: 153 µM and 16.1 µM.

On to `CCCC[C@@H]1OC(=O)c2ccccc21` [(3S)-BUTYLPHTHALIDE], for which the values for the IE50 in experiment [1] and in experiment [2] were 193 µM and 16.1 µM, respectively. For `CCC/C=C1\OC(=O)c2ccccc21` [Z-butylidenephthalide], the IE50 came to 204 µM in experiment [1] and 16.1 µM in experiment [2]. Consider `CCCC[C@H]1OC(=O)c2ccccc21`, for which the values for the IE50 in experiment [1] and in experiment [2] were 94.7 µM and 13.2 µM, respectively. As to `CC/C=C1\OC(=O)c2ccccc21`, the IE50 was found to be 171 µM in experiment [1] and 16.1 µM in experiment [2].

Regarding `CC(C)CCC1OC(=O)c2ccccc21` (configuration not stated), the IE50 stood at 201 µM in experiment [1] and 15.4 µM in experiment [2]. For `CC[C@H]1OC(=O)c2ccccc21`, in that order: 114 µM and 14.1 µM.

For `CCCCCCC[C@H]1OC(=O)c2ccccc21`, the values for the IE50 in experiment [1] and in experiment [2] were 143 µM and 14.7 µM, respectively.
